Bioassay records (PubChem)
Hits are enriched below; roughly 1.4% of the tested compounds scored in any of these assays.
Rev-erbA mod: modulators of human Rev-erb alpha DNA binding; actives 0.79% (n = 370,000); P20393; Rev-erbα–FITC-DNA binding, fluorescence polarization, 90 min; activity, % at 10 µM;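 active = activity above about 14%, limit read from the data; passing the limit was not always enough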;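 note: 0% = DMSO wells with 35 nM protein and 100% = DMSO wells with 750 nM protein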
Target sequence (P20393 whole entry, looked up): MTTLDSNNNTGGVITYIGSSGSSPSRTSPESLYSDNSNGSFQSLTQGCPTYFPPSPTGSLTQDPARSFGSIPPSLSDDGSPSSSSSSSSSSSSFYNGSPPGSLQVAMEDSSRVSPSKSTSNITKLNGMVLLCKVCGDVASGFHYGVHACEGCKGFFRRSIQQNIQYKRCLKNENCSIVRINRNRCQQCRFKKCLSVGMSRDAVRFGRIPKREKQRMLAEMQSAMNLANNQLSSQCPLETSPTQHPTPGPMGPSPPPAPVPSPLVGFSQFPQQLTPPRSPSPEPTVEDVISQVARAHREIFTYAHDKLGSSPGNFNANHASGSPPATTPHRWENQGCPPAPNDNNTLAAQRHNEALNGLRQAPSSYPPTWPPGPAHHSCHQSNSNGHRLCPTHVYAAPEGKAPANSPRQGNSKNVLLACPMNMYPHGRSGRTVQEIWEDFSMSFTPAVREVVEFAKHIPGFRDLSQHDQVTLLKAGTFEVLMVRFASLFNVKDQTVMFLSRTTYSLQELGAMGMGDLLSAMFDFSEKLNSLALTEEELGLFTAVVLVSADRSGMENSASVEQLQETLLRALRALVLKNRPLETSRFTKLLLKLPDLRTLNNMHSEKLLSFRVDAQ
NR2E3 ag-1: activates human photoreceptor nuclear receptor NR2E3; inhibition of corepressor binding, % at 4.78 µM; AID 2300; Q9Y5X4; GST-NR2E3/biotin-RetCOR TR-FRET, 1536-well; actives 0.12% (n = 320,000);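 active = percent inhibition above the cutoff of mean plus 3 SD of all tested compounds, set per screening campaign, cut at about 20% in these data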;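 note: 0% = DMSO wells and 100% = biotin wells as full block of FRET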
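Material: NR2E3–RetCOR corepressor complex / Amount: 1.35 nM GST-NR2E3 / Medium: Tris pH 7.5 / Compound: single nominal compound dose of 4.8 µM / Incubation: 5 h at 4 °C / Technique: TR-FRET, Eu(K)-anti-GST donor, streptavidin-D2 acceptor, ex 340, em 617/671 nm / Read-out basis: percent loss of FRET ratio relative to control wells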
PG9 binder: small molecules binding HIV-1 gp120 antibody PG9. TR-FRET gp120-PG9 antibody binding. inhibition, % at 6.7 µM. AID 624416. actives 0.43% (n = 360,000); in the data active = inhibition above about 8.5%
NR2E3 ag-2: activates human NR2E3 receptor | Q9Y5X4 | CHO-S Gal4-NCOR/VP16-NR2E3 two-hybrid, luciferase | inhibition of corepressor binding, % at 3.98 µM | actives 0.35% (n = 360,000);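 active = inhibition above the mean of all tested compounds plus 3 SD, cut at about 70% in these data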;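 note: 0% = DMSO with NR2E3 transfected cells and 100% = cells lacking NR2E3 construct; higher means lower luciferase signal from less NR2E3 corepressor binding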
PG9 bind confirm: confirmation of small molecules binding HIV-1 gp120 antibody PG9; shares compounds with PG9 binder; TR-FRET PG9 antibody binding, biochemical; inhibition, % at 6.7 µM; actives 90% (n = 1,500); in the data active = inhibition above about 9%
PGV04 counter: PGV04 control antibody binding, counter-screen. shares compounds with PG9 binder. TR-FRET PGV04 antibody-gp120 binding, biochemical. inhibition, % at 6.7 µM. actives 95% (n = 1,500); in the data active = inhibition above about 9.5%
Rev-erbA confirm: confirmation of modulators of human Rev-erb alpha DNA binding; actives 61% (n = 3,000); shares compounds with Rev-erbA mod; AID 1259319; activation, % at 25 µM; Rev-erb alpha FITC-DNA binding, fluorescence polarization, 90 min;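 active = activation at or above a set limit, or at least 3 SD above the negative control mean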;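 note: 0% = 35 nM protein with DMSO and 100% = 750 nM protein high control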
RORg counter: RORgamma DNA-binding activity, dose-response counter-screen; shares compounds with Rev-erbA mod; purified RORgamma protein-FITC-DNA binding, fluorescence polarization; IC50, µM; actives 8% (n = 910);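 active = Compounds whose fitted half-maximal concentration for disrupting protein-DNA binding is below 10 micromolar; the record names Rev-erb in its text, so the target is in doubt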
An asterisk follows results filed as active; i = inactive; x = not tested or not shown.

SMILES	Rev-erbA mod	NR2E3 ag-1	PG9 binder	NR2E3 ag-2	PG9 bind confirm	PGV04 counter	Rev-erbA confirm	RORg counter
CN(C)CCNC(=O)c1[nH]c(C(F)(F)F)nc1-c1ccccc1	5	x	-2	-2	x	x	x	x
CC(=O)c1cccc(NC(=O)CCc2nnc3ccc(NCc4ccc5c(c4)OCO5)nn23)c1	13	-4	19*	-11	23*	27*	x	x
Cc1ccc(NC(=O)c2sc3ncnc(N4CCN(c5ccccn5)CC4)c3c2C)c(C)c1	8	-2	1	-32	x	x	x	x
COc1ccc2ccc(OCC(=O)Nc3cc(C)on3)cc2c1	10	3	21*	-13	25*	34*	x	x
CCOc1cc(C(=O)NN=C2CCCC2)cc(OCC)c1OCC	-8	0	0	26	x	x	x	x
O=C(c1ccc2ccccc2c1)c1cccc(F)c1C(=O)O	-5	x	13*	-24	12*	17*	x	x
COc1ccc(-c2nn(-c3ccccc3)cc2C(=O)O)cc1N	1	0	-5	-13	x	x	x	x
O=C1c2cccc3cccc(c23)N1Cc1ccc(F)cc1	1	1	-2	-23	x	x	x	x
COc1ccc2oc(C(=O)Nc3nccs3)c(C)c2c1	36*	-10	12*	-199	21*	46*	17	x
CCN(CC)C(=O)Cn1c(C)c(/C=C/c2cc[n+](C)cc2)c2ccccc21	158*	-1	-14	4	x	x	139*	>40
Cn1nnnc1Sc1ncnc2scc(-c3ccc[nH]3)c12	4	2	-2	3	x	x	x	x
Cc1ccc(NC(=O)COC(=O)c2ccc(-n3cnnn3)cc2)c(Br)c1	0	5	0	0	x	x	x	x
O=S1(=O)CC(N2CCCC2)CN1C1CCCCC1 (centres undefined)	-2	x	2	9	x	x	x	x
CCn1c(=NC(=O)c2ccc(N3C(=O)CCC3=O)cc2)sc2c(OC)ccc(OC)c21	82*	2	16*	-25	31*	56*	96*	i
O=C1C(=O)N(CCCn2ccnc2)C(c2ccc(Br)cc2)/C1=C(\O)c1ccc2c(c1)OCCO2 (centres undefined)	10	15	14*	-3	13*	15*	x	x
CCc1cc(=O)oc2cc(C)cc(O)c12	1	3	15*	11	14*	20*	x	x
O=C(Nc1ccc2oc(-c3cccc(F)c3)nc2c1)c1ccccc1F	82*	4	16*	-73	40*	59*	42*	>40
Cc1ccc(NC(=O)[C@@]2(CC(=O)O)CC(/C=C/c3ccccc3)=NO2)c(C)c1	-1	-3	-1	-21	x	x	x	x
Cc1ccccc1Nc1nn2c(=O)c3ccccc3nc2s1	37*	0	36*	-70	31*	47*	19*	x
CC(C)CNc1nnnc2c1sc1nc(N3CCOCC3)c3c(c12)CC(C)(C)SC3	-5	2	1	-4	x	x	x	x
Cc1cc(C)n2nc(SC(C)C(=O)N(C)C3CCCCC3)nc2n1 (centres undefined)	-3	x	1	-11	x	x	x	x
CCOc1ccc(NC(=O)C2CC(=O)N(CCc3ccc(OC)c(OC)c3)C2)cc1OCC (centres undefined)	-4	-1	-2	-16	x	x	x	x
O=C(Nc1nc(-c2ccc(F)cc2)cs1)C1CCN(C(=O)c2ccc(F)cc2)CC1	-3	-1	-1	1	x	x	x	x
CCC(C)(C)c1ccc(OCCCC[n+]2ccc(C)cc2)c(C(C)(C)CC)c1	34*	1	0	x	x	x	36*	>40
Cc1cc(C)c2c(=N)c3ccccc3n(CCCCCCCCn3c4ccccc4c(=N)c4c(C)cc(C)nc43)c2n1	-28	x	9.7*	12	28*	33*	x	x
SMILES	Rev-erbA mod	NR2E3 ag-1	PG9 binder	NR2E3 ag-2	PG9 bind confirm	PGV04 counter	Rev-erbA confirm	RORg counter
CC1CCN(Cc2nc(Cl)c3c4c(sc3n2)CCC4)CC1	-4	-1	-1	-10	x	x	x	x
CC(C)(C)OC(=O)C[C@@H]1C/C=C\C[C@H](CC(=O)N(CCO)Cc2ccccc2)C(=O)NC[C@@H](c2ccccc2)OC1=O	2	x	1	35	x	x	x	x
C=CCn1cc(/C=C/c2cc[n+](C)cc2)c2ccccc21	168*	-10	-9	-13	x	x	143*	>40
COc1ccc(/C(C)=N/N=C(N)N)c(O)c1	3	-1	0	-9	x	x	x	x
CC(=O)c1ccc(NC(=O)C(C)n2c3ccccc3c3nc(=O)cc(C)n32)cc1 (centres undefined)	21*	1	9.5*	-25	14*	15*	9	x
O=C1COc2ccc(C(=O)COC(=O)c3ccc(F)cc3Cl)cc2N1	14	x	32*	-13	37*	47*	x	x
CS(=O)(=O)c1ccc2nc(NC(=O)c3ccccc3)sc2c1	0	0	0	-111	x	x	x	x
Cc1cc2nc(-c3ccc(SCC(=O)Nc4ccc(S(=O)(=O)N5CCCC5)cc4)nc3)[nH]c2cc1C	31*	-27	16*	-101	8	27*	32*	x
COc1ccc(Nc2nc(C)nc3c2oc2ccccc23)c(OC)c1	7	-1	13*	-7	15*	22*	x	x
CCOC(=O)N1CCC(NC(=O)c2ccc3c(c2)N(Cc2ccc(C)cc2)CCS3)CC1	30*	2	22*	-4	31*	44*	7	x
Cc1ccc(Sc2ccc(NC(=O)c3ccc(S(C)(=O)=O)cc3Cl)cc2)cc1	46*	1	48*	1	41*	62*	22*	x
O=C(Nc1ccc(F)cc1)c1cc(-c2ccccn2)nc2c(Cl)cccc12	5	1	18*	-14	33*	69*	x	x
O=C(CCc1ccccc1)Nc1ccnn1C1CCN(C/C=C/c2ccccc2)CC1	-2	0	0	-35	x	x	x	x
COc1ccc2nc(NC(=O)C3CCN(S(=O)(=O)c4cccc5nsnc45)CC3)sc2c1	-2	-1	1	3	x	x	x	x
COc1cc(C)ccc1OCC(=O)OCC(=O)c1[nH]c(C)c(C(C)=O)c1C	-4	x	0	-19	x	x	x	x
CC(=O)Nc1nnc(SCC(=O)c2ccc3c(c2)Cc2ccccc2-3)s1	55*	-2	10*	-15	21*	49*	18*	x
O=C(COC(=O)c1n[nH]c2ccccc12)c1cc(F)ccc1F	10	-2	0	-45	x	x	x	x
CC(C)Nc1nc(-c2ccccn2)nc(-c2ccccc2)c1C#N	8	5	-1	3	x	x	x	x
CCOc1ccc(CC(=O)Nc2sc(Cc3ccccc3)cc2C(N)=O)cc1OCC	69*	-2	55*	-1	14*	21*	43*	2.5*
C[C@H](NC(=O)c1ncn2c1c(=O)[nH]c1ccc(Br)cc12)c1ccccc1	133*	x	20*	-17	43*	52*	24*	x
